Data: ChEMBL document CHEMBL1134691, “3-Phenyl-5-acyloxymethyl-2H,5H-furan-2-ones: synthesis and biological activity of a novel group of potential antifungal drugs” (2001)
In brackets after ≈: the same amount, converted by molar mass.

Legend:
Candida tropicalis [1] = assay: Inhibition of Candida tropicalis 156 growth for 24 hours in vitro.; type: functional
How it was run: (§1)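 NCCLS M27-A broth microdilution in RPMI 1640 with L-glutamine and 0.165 M MOPS, pH 7.0. Isolates kept on Sabouraud dextrose agar. Inoculum 5 × 10^3 cfu/mL final. Compounds were diluted in DMSO (≤2% final) and tested in 2-fold dilutions of 1000–0.24 µmol/L. Incubation at 35 °C, OD540 read at 24 and 48 h. MIC = 80% growth inhibition versus control; assays run twice in duplicate.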

[2] = Inhibition of Trichophyton mentagrophytes 445 growth for 120 hours in vitro.; type: functional, Arthroderma benhamiae; conditions: Trichophyton benhamiae, 120 h; read-out: MIC
How it was run: (§2)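 Dermatophyte grown in MOPS-buffered (0.165 M, pH 7.0) RPMI 1640 containing L-glutamine, in an M27-A microdilution format. Inoculum 5 × 10^3 cfu/mL final. Compounds from DMSO stocks (≤2% final), 2-fold dilutions 1000–0.24 µmol/L. Incubated at 35 °C, growth judged visually at 72 and 120 h. MIC endpoint is 80% inhibition relative to control; measured twice in duplicate.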

Candida parapsilosis [3] = assay: Inhibition of Candida parapsilosis ATCC 22019 growth for 24 hours in vitro.; type: functional; conditions: Lodderomyces parapsilosis, ATCC 22019, 24 h; how it was run: as §1
Pichia kudriavzevii [4] = assay: Inhibition of Candida krusei E28 growth for 48 hours in vitro.; type: functional; how it was run: as §1
[5] = Inhibition of Trichophyton mentagrophytes 445 growth for 72 hours in vitro.; type: functional, Arthroderma benhamiae; conditions: Trichophyton benhamiae, 72 h; read-out: MIC; how it was run: as §2
Pichia kudriavzevii [6] = assay: Inhibition of Candida krusei ATCC 6258 growth for 24 hours in vitro.; type: functional; conditions: ATCC 6258, 24 h; how it was run: as §1
Candida albicans [7] = assay: Inhibition of Candida albicans ATCC 44859 growth for 24 hours in vitro.; type: functional; conditions: Candida albicans, ATCC 44859, 24 h; read-out: MIC; how it was run: as §1
Trichosporon beigelii [8] = assay: Inhibition of Trichosporon beigelli 1188 for 48 hours in vitro.; type: functional; conditions: Trichosporon beigelii, 48 h; read-out: MIC
How it was run: (§3)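 Microdilution following NCCLS M27-A. Medium: RPMI 1640 with L-glutamine, 0.165 M MOPS, pH 7.0. Final inoculum 5 × 10^3 cfu/mL. Compounds dissolved in DMSO, final ≤2%, serially halved from 1000 to 0.24 µmol/L. Incubated at 35 °C and read at 24 and 48 h. MIC defined as 80% inhibition of control growth; run twice in duplicate.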

Pichia kudriavzevii [9] = assay: Inhibition of Candida krusei ATCC 6258 growth for 48 hours in vitro.; type: functional; conditions: ATCC 6258, 48 h; how it was run: as §1
Aspergillus fumigatus [10] = assay: Inhibition of Aspergillus fumigatus 231 growth for 24 hours in vitro.; type: functional; conditions: Aspergillus fumigatus, 24 h; read-out: MIC
How it was run: (§4)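 Filamentous isolates tested by microdilution per NCCLS M27-A in RPMI 1640 plus L-glutamine, buffered with 0.165 M MOPS to pH 7.0. Final inoculum 5 × 10^3 cfu/mL. Compounds in DMSO (final ≤2%), 2-fold series over 1000–0.24 µmol/L. Plates held at 35 °C and read visually after 24 and 48 h. MIC taken as 80% inhibition of control growth; determined twice in duplicate.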

Aspergillus fumigatus [11] = assay: Inhibition of Aspergillus fumigatus 231 growth for 48 hours in vitro.; type: functional; conditions: Aspergillus fumigatus, 48 h; read-out: MIC; how it was run: as §4
Clavispora lusitaniae [12] = assay: Inhibition of Candida lusitaniae 2446/I growth for 24 hours in vitro.; type: functional; conditions: Clavispora lusitaniae, 24 h; read-out: MIC; how it was run: as §1
Candida tropicalis [13] = assay: Inhibition of Candida tropicalis 156 growth for 48 hours in vitro.; type: functional; how it was run: as §1
Trichosporon beigelii [14] = assay: Inhibition of Trichosporon beigelli 1188 for 24 hours in vitro.; type: functional; conditions: Trichosporon beigelii, 24 h; read-out: MIC; how it was run: as §3
Nakaseomyces glabratus [15] = assay: Inhibition of Candida glabrata 20/I growth for 48 hours in vitro.; type: functional; conditions: Nakaseomyces glabratus, 48 h; read-out: MIC; how it was run: as §1
Lichtheimia corymbifera [16] = assay: In vitro inhibition of Absidia corymbifera 272 growth for 24 hours.; type: functional; conditions: Lichtheimia corymbifera, 24 h; read-out: MIC; how it was run: as §4
Lichtheimia corymbifera [17] = assay: In vitro inhibition of Absidia corymbifera 272 growth for 48 hours.; type: functional; conditions: Lichtheimia corymbifera, 48 h; read-out: MIC; how it was run: as §4
Candida albicans [18] = assay: Inhibition of Candida albicans ATCC 90028 for 48 hours in vitro.; type: functional; conditions: ATCC 90028, 48 h; how it was run: as §1
Candida albicans [19] = assay: Inhibition of Candida albicans ATCC 90028 for 24 hours in vitro.; type: functional; conditions: ATCC 90028, 24 h; how it was run: as §1
Candida parapsilosis [20] = assay: Inhibition of Candida parapsilosis ATCC 22019 growth for 48 hours in vitro.; type: functional; conditions: Lodderomyces parapsilosis, ATCC 22019, 48 h; how it was run: as §1
Clavispora lusitaniae [21] = assay: Inhibition of Candida lusitaniae 2446/I growth for 48 hours in vitro.; type: functional; conditions: Clavispora lusitaniae, 48 h; read-out: MIC; how it was run: as §1
Candida albicans [22] = assay: Inhibition of Candida albicans ATCC 44859 growth for 48 hours in vitro.; type: functional; conditions: Candida albicans, ATCC 44859, 48 h; read-out: MIC; how it was run: as §1
Pichia kudriavzevii [23] = assay: Inhibition of Candida krusei E28 growth for 24 hours in vitro.; type: functional; how it was run: as §1
Nakaseomyces glabratus [24] = assay: Inhibition of Candida glabrata 20/I growth for 24 hours in vitro.; type: functional; conditions: Nakaseomyces glabratus, 24 h; read-out: MIC; how it was run: as §1
[25] = Pichia kudriavzevii, read-out: MIC
[26] = Candida albicans, read-out: MIC

Row | MIC [2] [µM] | MIC [5] [µM] | MIC (Candida albicans [7]) [µM] | MIC (Trichosporon beigelii [8]) [µM] | MIC (Aspergillus fumigatus [10]) [µM] | MIC (Aspergillus fumigatus [11]) [µM] | MIC (Clavispora lusitaniae [12]) [µM] | MIC (Trichosporon beigelii [14]) [µM] | MIC (Nakaseomyces glabratus [15]) [µM] | MIC (Lichtheimia corymbifera [16]) [µM] | MIC (Lichtheimia corymbifera [17]) [µM] | MIC (Clavispora lusitaniae [21]) [µM] | MIC (Candida albicans [22]) [µM] | MIC (Nakaseomyces glabratus [24]) [µM] | SMILES | further results
1 | 62.5 (≈ 13.8 µg/mL) | 15.6 (≈ 3.44 µg/mL) | 15.6 (≈ 3.44 µg/mL) | 1000 (≈ 220 µg/mL) | 125 (≈ 27.5 µg/mL) | 500 (≈ 110 µg/mL) | 31.2 (≈ 6.88 µg/mL) | 500 (≈ 110 µg/mL) | 250 (≈ 55.1 µg/mL) | 31.2 (≈ 6.88 µg/mL) | 62.5 (≈ 13.8 µg/mL) | 125 (≈ 27.5 µg/mL) | 62.5 (≈ 13.8 µg/mL) | 125 (≈ 27.5 µg/mL) | COc1ccc(C2=CC(CO)OC2=O)cc1 (stereo not drawn) | MIC (Candida tropicalis [1]): 125 µM (≈ 27.5 µg/mL); MIC (Candida parapsilosis [3]): 250 µM (≈ 55.1 µg/mL); MIC (Pichia kudriavzevii [4]): 125 µM (≈ 27.5 µg/mL); MIC (Pichia kudriavzevii [6]): 62.5 µM (≈ 13.8 µg/mL); MIC (Pichia kudriavzevii [9]): 125 µM (≈ 27.5 µg/mL); MIC (Candida tropicalis [13]): 250 µM (≈ 55.1 µg/mL); MIC (Candida albicans [18]): 62.5 µM (≈ 13.8 µg/mL); MIC (Candida albicans [19]): 31.2 µM (≈ 6.88 µg/mL); MIC (Candida parapsilosis [20]): 500 µM (≈ 110 µg/mL); MIC (Pichia kudriavzevii [23]): 62.5 µM (≈ 13.8 µg/mL)
2 | 7.81 (≈ 2.38 µg/mL) | 7.81 (≈ 2.38 µg/mL) | 0.98 (≈ 0.298 µg/mL) | 62.5 (≈ 19 µg/mL) | 7.81 (≈ 2.38 µg/mL) | 31.2 (≈ 9.51 µg/mL) | 31.2 (≈ 9.51 µg/mL) | 62.5 (≈ 19 µg/mL) | 31.2 (≈ 9.51 µg/mL) | 62.5 (≈ 19 µg/mL) | 125 (≈ 38 µg/mL) | 31.2 (≈ 9.51 µg/mL) | 15.6 (≈ 4.76 µg/mL) | 31.2 (≈ 9.51 µg/mL) | COc1ccc(C2=CC(COC(=O)C(C)(C)C)OC2=O)cc1 (stereo not drawn) | MIC (Candida tropicalis [1]; Candida tropicalis, 24 h, read-out: MIC): 31.2 µM (≈ 9.51 µg/mL); MIC (Candida parapsilosis [3]; read-out: MIC): 31.2 µM (≈ 9.51 µg/mL); MIC (Pichia kudriavzevii [4]; Pichia kudriavzevii, 48 h, read-out: MIC): 125 µM (≈ 38 µg/mL); MIC (Pichia kudriavzevii [6]; [25]): 62.5 µM (≈ 19 µg/mL); MIC (Pichia kudriavzevii [9]; [25]): 62.5 µM (≈ 19 µg/mL); MIC (Candida tropicalis [13]; Candida tropicalis, 48 h, read-out: MIC): 62.5 µM (≈ 19 µg/mL); MIC (Candida albicans [18]; [26]): 31.2 µM (≈ 9.51 µg/mL); MIC (Candida albicans [19]; [26]): 31.2 µM (≈ 9.51 µg/mL); MIC (Candida parapsilosis [20]; read-out: MIC): 62.5 µM (≈ 19 µg/mL); MIC (Pichia kudriavzevii [23]; Pichia kudriavzevii, 24 h, read-out: MIC): 62.5 µM (≈ 19 µg/mL)
